Measurements as given in paper PMC3769332 (Molecular & Cellular Proteomics : MCP, 2013).
Ends that are not written are not given here.

How the values were obtained:
[1] = target: T1, SCRIB_3 (Homo sapiens, UniProt Q14160); assay: HTRF peptide-GST-PDZ binding
T1 sequence (Q14160 1004-1093 limits assumed): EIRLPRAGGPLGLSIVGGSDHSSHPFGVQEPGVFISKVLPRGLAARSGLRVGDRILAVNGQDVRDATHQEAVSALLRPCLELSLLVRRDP

[2] = test system: Scrib PDZ1; assay: HTRF peptide binding to Scrib PDZ1; parameters: species or system human
[3] = test system: Xenopus embryo; assay: Neural tube closure in Xenopus embryos; format: in vivo, Xenopus laevis; conditions: MO injected in dorsal blastomeres at 4- to 8-cell stage
[4] = test system: T47D cells; assay: Boyden chamber cell migration, T47D; format: cell-based; conditions: stimulation with 1 nM HRG, 12 h
How it was run: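 Transwell migration through 8-μm pore polycarbonate membranes, underside coated with 25 μg/ml rat-tail collagen I. T47D cells were lipofectamine-transfected with pEGFP, pEGFP-Vangl2 or mutants, serum-starved 16 h, and seeded in the top chamber. The bottom chamber held medium with or without HRG for 12 h. Non-migrated cells were scraped off; migrated cells were fixed in 4% formaldehyde, crystal violet-stained (0.1%) and counted. Fold change, three independent experiments summed.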

[5] = test system: GST fused to the four Scrib PDZ domains; assay: GST-Scrib PDZ pull-down; format: binding, human; conditions: pull-down on transfected HEK 293T extracts
[6] = test system: MEF^Crc/Crc; assay: Boyden chamber cell migration, MEF Crc/Crc; format: cell-based, mouse; conditions: MEFs deficient for Scrib, serum-induced
[7] = test system: Scrib PDZ4; assay: GST-Scrib PDZ pull-down, individual domain; format: binding, human; conditions: pull-down on HEK 293T extracts
[8] = test system: wild-type MEFs; assay: Boyden chamber cell migration, wild-type MEF; format: cell-based, mouse; conditions: serum-induced
How it was run: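 MEFs, wild-type or Crc/Crc, nucleofected transiently with GFP or GFP-Vangl2, then serum-starved 16 h and plated in the upper chamber of 8-μm pore polycarbonate transwells. Filter underside coated with human fibronectin ([…]). Serum (FCS) served as chemoattractant. Migrated cells were fixed in 4% formaldehyde, stained with 0.1% crystal violet and counted. Mann–Whitney U test versus control.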

[9] = test system: Scrib PDZ3 domain; assay: GST-Scrib PDZ pull-down, individual domain; format: binding, human; conditions: pull-down on HEK 293T extracts
[10] = test system: SNX27; assay: Co-affinity purification with SNX27, HEK 293T; format: cell-based; conditions: streptavidin affinity purification, Western blot
[11] = target: T2, GST-Scrib PDZ3 (human, UniProt Q14160 994-1103); assay: AlphaScreen or HTRF
T2 sequence (looked up): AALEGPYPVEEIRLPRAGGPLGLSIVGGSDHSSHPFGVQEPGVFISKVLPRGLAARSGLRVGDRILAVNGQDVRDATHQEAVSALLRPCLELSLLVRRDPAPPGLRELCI

## KSHKFVMRLQSETSV [Vangl2]
[1]
  EC50: 13 µM

## H-VLKNMNDPAWDETNL-OH [βPIX]
[1]; HTRF
  binding to Scrib PDZ3: able to bind
[2]
  binding to Scrib PDZ1: strongly bound

## SNX27 MO: morpholino 5′-TCCCCCTCCTCGTCCGCCATCTTTT-3′ targeting SNX27 translation initiation (all phosphorodiamidate morpholino (PMO))
[3]
  neural tube closure: neural tube closure was strongly impaired in a dose-dependent manner

B1: GFP-Vangl2ΔTSV: GFP-Vangl2 with deletion of the classical PDZ binding motif (protein)
chain: MDTESQYSGYSYKSGHSRSSRKHRDRRDRHRSKSRDGGRGDKSVTIQAPGEPLLDNESTRGDERDDNWGETTTVVTGTSEHSISHDDLTRIAKDMEDSVPLDCSRHLGVAAGATLALLSFLTPLAFLLLPPLLWREELEPCGTACEGLFISVAFKLLILLLGSWALFFRRPKASLPRVFVLRALLMVLVFLLVVSYWLFYGVRILDARERSYQGVVQFAVSLVDALLFVHYLAVVLLELRQLQPQFTLKVVRSTDGASRFYNVGHLSIQRVAVWILEKYYHDFPVYNPALLNLPKSVLAKKVSGFKVYSLGEENSTNNSTGQSRAVIAAAARRRDNSHNEYYYEEAEHERRVRKRRARLVVAVEEAFTHIKRLQEEEQKNPREVMDPREAAQAIFASMARAMQKYLRTTKQQPYHTMESILQHLEFCITHDMTPKAFLERYLAAGPTIQYHKERWLAKQWTLVSEEPVTNGLKDGIVFLLKRQDFSLVVSTKKVPFFKLSEEFVDPKSHKFVMRLQSE
[4]
  effect on cell migration: in contrast to the deletion of the classical PDZ binding motif

B2: GFP-Vangl2: GFP fusion of Vangl2 overexpressed in cells (protein)
chain: MDTESQYSGYSYKSGHSRSSRKHRDRRDRHRSKSRDGGRGDKSVTIQAPGEPLLDNESTRGDERDDNWGETTTVVTGTSEHSISHDDLTRIAKDMEDSVPLDCSRHLGVAAGATLALLSFLTPLAFLLLPPLLWREELEPCGTACEGLFISVAFKLLILLLGSWALFFRRPKASLPRVFVLRALLMVLVFLLVVSYWLFYGVRILDARERSYQGVVQFAVSLVDALLFVHYLAVVLLELRQLQPQFTLKVVRSTDGASRFYNVGHLSIQRVAVWILEKYYHDFPVYNPALLNLPKSVLAKKVSGFKVYSLGEENSTNNSTGQSRAVIAAAARRRDNSHNEYYYEEAEHERRVRKRRARLVVAVEEAFTHIKRLQEEEQKNPREVMDPREAAQAIFASMARAMQKYLRTTKQQPYHTMESILQHLEFCITHDMTPKAFLERYLAAGPTIQYHKERWLAKQWTLVSEEPVTNGLKDGIVFLLKRQDFSLVVSTKKVPFFKLSEEFVDPKSHKFVMRLQSETSV
[5]
  binding to GST-Scrib PDZ1-4: efficient binding
[6]
  effect on cell migration: not significantly affected relative to control conditions
[4]
  effect on cell migration: increased cell migration
[4]; listed as GFP-Vangl2^Lp
  effect on cell migration: did not affect this increased cell migration
[7]
  binding to individual GST-Scrib PDZ4: some weak binding
[8]
  effect on cell migration: increased cell migration
[9]
  binding to individual GST-Scrib PDZ3: most efficient

B3: HA-tagged Vangl2: HA-tagged Vangl2 expressed in HEK 293T cells (protein)
chain: MDTESQYSGYSYKSGHSRSSRKHRDRRDRHRSKSRDGGRGDKSVTIQAPGEPLLDNESTRGDERDDNWGETTTVVTGTSEHSISHDDLTRIAKDMEDSVPLDCSRHLGVAAGATLALLSFLTPLAFLLLPPLLWREELEPCGTACEGLFISVAFKLLILLLGSWALFFRRPKASLPRVFVLRALLMVLVFLLVVSYWLFYGVRILDARERSYQGVVQFAVSLVDALLFVHYLAVVLLELRQLQPQFTLKVVRSTDGASRFYNVGHLSIQRVAVWILEKYYHDFPVYNPALLNLPKSVLAKKVSGFKVYSLGEENSTNNSTGQSRAVIAAAARRRDNSHNEYYYEEAEHERRVRKRRARLVVAVEEAFTHIKRLQEEEQKNPREVMDPREAAQAIFASMARAMQKYLRTTKQQPYHTMESILQHLEFCITHDMTPKAFLERYLAAGPTIQYHKERWLAKQWTLVSEEPVTNGLKDGIVFLLKRQDFSLVVSTKKVPFFKLSEEFVDPKSHKFVMRLQSETSV
[10]
  interaction with SNX27: interacts

## MSCCRSSRTRRETQL [synthetic E6 carboxy-terminal peptide]
[11]
  EC50: 0.4 µM

## VLKNMNDPAWDETNL [soluble non-biotinylated βPIX carboxy-terminal peptide (HTRF)]
[11]
  EC50: 8 µM
